Laboratory results from ChEMBL document CHEMBL1275351, “Novel spirotetracyclic zwitterionic dual H(1)/5-HT(2A) receptor antagonists for the treatment of sleep disorders” (J Med Chem, 2010).

Assays:
[1] = target: Histamine H1 receptor (Homo sapiens, UniProt P35367); assay: Antagonist activity against human histamine H1 receptor expressed in CHO cells by FLIPR assay; type: functional, cell-based
[2] = target: 5-hydroxytryptamine receptor 2B (Homo sapiens, UniProt P41595); assay: Antagonist activity at human 5HT2B receptor expressed in human SH-SY5Y cells by FLIPR assay
Sequence of 5-hydroxytryptamine receptor 2B (P41595 whole entry): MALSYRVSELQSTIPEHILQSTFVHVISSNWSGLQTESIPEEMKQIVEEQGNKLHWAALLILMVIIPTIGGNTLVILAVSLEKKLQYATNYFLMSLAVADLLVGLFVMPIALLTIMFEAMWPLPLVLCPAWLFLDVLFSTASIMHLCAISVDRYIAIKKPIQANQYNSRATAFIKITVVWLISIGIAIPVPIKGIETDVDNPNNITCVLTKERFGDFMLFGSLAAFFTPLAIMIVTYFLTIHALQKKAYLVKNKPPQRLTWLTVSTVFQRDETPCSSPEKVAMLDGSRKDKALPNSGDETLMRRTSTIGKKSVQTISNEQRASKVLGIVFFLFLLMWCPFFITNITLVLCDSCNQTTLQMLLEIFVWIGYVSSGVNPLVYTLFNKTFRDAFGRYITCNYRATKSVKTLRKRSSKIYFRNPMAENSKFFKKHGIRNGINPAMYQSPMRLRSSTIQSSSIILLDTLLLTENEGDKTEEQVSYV

[3] = target: 5-hydroxytryptamine receptor 2A (Homo sapiens, UniProt P28223); assay: Antagonist activity at human 5HT2A receptor expressed in HEK cells assessed as inhibition of intracellular calcium accumulation by aequorin assay; type: functional, cell-based, HEK293
Sequence of 5-hydroxytryptamine receptor 2A (Homo sapiens, UniProt P28223) (P28223 whole entry): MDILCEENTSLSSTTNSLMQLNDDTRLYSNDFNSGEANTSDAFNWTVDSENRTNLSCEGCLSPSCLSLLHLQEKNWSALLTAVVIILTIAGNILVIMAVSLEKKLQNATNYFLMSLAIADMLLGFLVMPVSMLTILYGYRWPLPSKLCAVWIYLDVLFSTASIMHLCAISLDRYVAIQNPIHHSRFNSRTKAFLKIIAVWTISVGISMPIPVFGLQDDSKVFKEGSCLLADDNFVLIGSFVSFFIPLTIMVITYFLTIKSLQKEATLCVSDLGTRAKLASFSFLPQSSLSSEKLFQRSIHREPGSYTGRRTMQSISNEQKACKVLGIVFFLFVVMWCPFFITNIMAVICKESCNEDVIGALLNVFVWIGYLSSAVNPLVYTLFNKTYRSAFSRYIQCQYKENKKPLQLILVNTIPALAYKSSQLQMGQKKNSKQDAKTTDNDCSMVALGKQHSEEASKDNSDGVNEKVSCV

[4] = target: T1, 5-hydroxytryptamine receptor 2C (Homo sapiens, UniProt P28335); assay: Antagonist activity at human 5HT2C receptor expressed in human SH-SY5Y cells by FLIPR assay; type: functional, cell-based
T1 sequence (P28335 whole entry): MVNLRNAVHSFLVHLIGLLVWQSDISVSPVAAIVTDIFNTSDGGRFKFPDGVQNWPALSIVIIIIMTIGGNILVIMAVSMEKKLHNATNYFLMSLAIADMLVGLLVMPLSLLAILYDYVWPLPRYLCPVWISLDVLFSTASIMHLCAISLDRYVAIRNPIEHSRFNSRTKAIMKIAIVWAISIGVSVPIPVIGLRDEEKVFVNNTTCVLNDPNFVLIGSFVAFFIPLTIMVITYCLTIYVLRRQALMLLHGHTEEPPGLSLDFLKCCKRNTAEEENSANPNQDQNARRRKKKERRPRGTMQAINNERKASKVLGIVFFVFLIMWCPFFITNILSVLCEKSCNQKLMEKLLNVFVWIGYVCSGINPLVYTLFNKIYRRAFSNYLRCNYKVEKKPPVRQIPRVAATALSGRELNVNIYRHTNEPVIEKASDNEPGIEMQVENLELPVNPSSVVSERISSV

[5] = Half life in Sprague-Dawley rat at 1 mg/kg, iv and 3 mg/kg, po; type: ADME, organism-based; details: in vivo
Summary of the method: (§1)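 Male Sprague-Dawley rats, cassette dosing. Compounds were given as an iv bolus and as an oral suspension. Blood samples were taken at intervals up to 24 h, processed by protein precipitation and analysed by HPLC-MS/MS.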

[6] = Fraction unbound in rat brain; type: ADME, tissue-based
[7] = target: Cytochrome P450 3A4 (Homo sapiens, UniProt P08684); assay: Inhibition of human CYP3A4 transfected in bactosome expression system by spectrofluorimetry; type: ADME
Sequence of Cytochrome P450 3A4 (P08684 whole entry): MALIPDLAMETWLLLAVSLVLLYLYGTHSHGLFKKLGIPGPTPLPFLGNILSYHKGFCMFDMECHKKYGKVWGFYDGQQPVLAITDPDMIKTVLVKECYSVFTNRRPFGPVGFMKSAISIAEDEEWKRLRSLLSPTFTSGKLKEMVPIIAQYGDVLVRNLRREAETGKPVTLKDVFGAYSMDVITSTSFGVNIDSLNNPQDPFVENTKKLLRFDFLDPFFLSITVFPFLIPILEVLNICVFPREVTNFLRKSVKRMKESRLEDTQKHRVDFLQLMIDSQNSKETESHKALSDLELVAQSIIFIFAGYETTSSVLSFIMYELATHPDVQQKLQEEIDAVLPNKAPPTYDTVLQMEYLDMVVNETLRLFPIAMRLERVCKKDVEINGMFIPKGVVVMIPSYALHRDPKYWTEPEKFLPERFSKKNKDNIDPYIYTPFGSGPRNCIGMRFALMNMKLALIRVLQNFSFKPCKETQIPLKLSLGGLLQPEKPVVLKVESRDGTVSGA
Summary of the method: (§2)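 Recombinant human CYP Bactosomes (0.1 mg/mL) in 50 mM phosphate buffer, pH 7.4. Compound at 0.1-10 μM was preincubated with fluorogenic substrate for 10 min at 37 °C, and the reaction was started with an NADPH regenerating system. Metabolite fluorescence was followed for 10 min. Substrates: 1A2 ethoxyresorufin 0.5 μM; 2C9 FCA 50 μM; 2C19 BMC 10 μM; 2D6 MMC 10 μM; 3A4 DEF 1 μM or 7-BQ 25 μM. Run in triplicate.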

[8] = target: Cytochrome P450 2C9 (Homo sapiens, UniProt P11712); assay: Inhibition of human CYP2C9 transfected in bactosome expression system by spectrofluorimetry; type: ADME; summary of the method: as §2
[9] = Volume of distribution at steady state in Sprague-Dawley rat at 1 mg/kg, iv and 3 mg/kg, po; type: ADME, organism-based; details: in vivo, read-out: Vdss; summary of the method: as §1
[10] = Ratio of drug level in brain to blood in Sprague-Dawley rat at 1 mg/kg, iv and 3 mg/kg, po; type: ADME, organism-based; details: read-out: BBR
Summary of the method: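 Male Sprague-Dawley rats, cassette dosing, iv bolus or oral suspension. Blood and brain levels were measured by protein precipitation and HPLC-MS/MS. Brain:blood ratio was taken from AUC0-8h after oral dosing, or at 1 h after iv dosing for one compound.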

[11] = target: Cytochrome P450 2C19 (Homo sapiens, UniProt P33261); assay: Inhibition of human CYP2C19 transfected in bactosome expression system by spectrofluorimetry; type: ADME; summary of the method: as §2
[12] = target: T2, Cytochrome P450 1A2 (Homo sapiens, UniProt P05177); assay: Inhibition of human CYP1A2 transfected in bactosome expression system by spectrofluorimetry; type: ADME; summary of the method: as §2
T2 sequence (P05177 whole entry): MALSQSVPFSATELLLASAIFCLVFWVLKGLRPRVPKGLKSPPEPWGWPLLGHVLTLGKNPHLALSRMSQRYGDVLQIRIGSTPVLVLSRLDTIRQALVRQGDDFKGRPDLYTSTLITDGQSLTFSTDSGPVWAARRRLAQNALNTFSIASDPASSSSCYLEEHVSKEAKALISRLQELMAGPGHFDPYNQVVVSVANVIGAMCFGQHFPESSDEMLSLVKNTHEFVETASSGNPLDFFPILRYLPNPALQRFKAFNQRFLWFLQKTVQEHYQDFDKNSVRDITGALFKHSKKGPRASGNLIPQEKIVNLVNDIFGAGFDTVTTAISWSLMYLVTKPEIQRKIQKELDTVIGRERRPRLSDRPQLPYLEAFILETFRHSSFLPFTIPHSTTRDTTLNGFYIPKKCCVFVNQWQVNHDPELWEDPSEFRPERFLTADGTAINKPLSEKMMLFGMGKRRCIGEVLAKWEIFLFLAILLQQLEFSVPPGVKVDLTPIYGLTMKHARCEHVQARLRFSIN

[13] = target: Cytochrome P450 2D6 (Homo sapiens, UniProt P10635); assay: Inhibition of human CYP2D6 transfected in bactosome expression system by spectrofluorimetry; type: ADME; summary of the method: as §2
Sequence of Cytochrome P450 2D6 (P10635 whole entry): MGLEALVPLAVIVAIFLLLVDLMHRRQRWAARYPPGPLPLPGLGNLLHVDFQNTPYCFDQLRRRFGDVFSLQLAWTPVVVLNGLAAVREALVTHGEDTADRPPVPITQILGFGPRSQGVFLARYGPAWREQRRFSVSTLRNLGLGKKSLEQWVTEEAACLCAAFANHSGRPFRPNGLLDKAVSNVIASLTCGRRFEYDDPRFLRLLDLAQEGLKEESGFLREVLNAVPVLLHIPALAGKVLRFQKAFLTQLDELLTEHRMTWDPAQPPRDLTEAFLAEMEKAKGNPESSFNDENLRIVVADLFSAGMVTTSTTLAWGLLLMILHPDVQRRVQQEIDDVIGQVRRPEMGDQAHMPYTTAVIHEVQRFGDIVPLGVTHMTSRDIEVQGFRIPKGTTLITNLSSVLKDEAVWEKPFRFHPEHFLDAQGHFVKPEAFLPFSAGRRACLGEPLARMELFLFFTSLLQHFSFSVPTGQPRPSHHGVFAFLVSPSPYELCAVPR

[14] = Oral bioavailability in Sprague-Dawley rat at 3 mg/kg; type: ADME, organism-based; details: in vivo; summary of the method: as §1
[15] = Fraction unbound in rat blood; type: ADME, tissue-based
[16] = target: Histamine H1 receptor (Rattus norvegicus, UniProt P31390); assay: Displacement of [3H]pyrilamine from histamine H1 receptor in Sprague-Dawley rat cortical membrane by liquid scintillation counting
Sequence of Histamine H1 receptor (Rattus norvegicus, UniProt P31390) (P31390 whole entry): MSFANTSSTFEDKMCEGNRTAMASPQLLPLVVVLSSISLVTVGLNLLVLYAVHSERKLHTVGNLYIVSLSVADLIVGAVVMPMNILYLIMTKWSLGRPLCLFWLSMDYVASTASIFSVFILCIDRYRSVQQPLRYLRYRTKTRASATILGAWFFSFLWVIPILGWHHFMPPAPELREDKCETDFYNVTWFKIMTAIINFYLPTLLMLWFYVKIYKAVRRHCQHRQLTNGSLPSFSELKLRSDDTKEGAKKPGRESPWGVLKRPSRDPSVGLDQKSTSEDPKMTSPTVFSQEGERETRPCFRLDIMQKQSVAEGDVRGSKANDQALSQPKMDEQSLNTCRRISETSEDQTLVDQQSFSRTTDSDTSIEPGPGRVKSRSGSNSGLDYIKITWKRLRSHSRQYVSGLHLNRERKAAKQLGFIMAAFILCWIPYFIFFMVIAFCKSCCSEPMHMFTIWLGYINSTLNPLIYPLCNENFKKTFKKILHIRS
Summary of the method: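 Cerebral cortex membranes from male Sprague-Dawley rats (200-250 g), 150 μg/well. Incubated with 0.6 nM [3H]pyrilamine in 50 mM HEPES, pH 7.4, for 2 h at room temperature. Filtered on PEI-soaked GF/B and counted by scintillation. Nonspecific binding with 10 μM cetirizine. Ki by Cheng-Prusoff; mean of two experiments in duplicate.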

[17] = target: 5-hydroxytryptamine receptor 2A (Rattus norvegicus, UniProt P14842); assay: Displacement of [3H]ketanserin from 5HT2A receptor in Sprague-Dawley rat cortical membrane by liquid scintillation counting
Sequence of 5-hydroxytryptamine receptor 2A (Rattus norvegicus, UniProt P14842) (P14842 whole entry): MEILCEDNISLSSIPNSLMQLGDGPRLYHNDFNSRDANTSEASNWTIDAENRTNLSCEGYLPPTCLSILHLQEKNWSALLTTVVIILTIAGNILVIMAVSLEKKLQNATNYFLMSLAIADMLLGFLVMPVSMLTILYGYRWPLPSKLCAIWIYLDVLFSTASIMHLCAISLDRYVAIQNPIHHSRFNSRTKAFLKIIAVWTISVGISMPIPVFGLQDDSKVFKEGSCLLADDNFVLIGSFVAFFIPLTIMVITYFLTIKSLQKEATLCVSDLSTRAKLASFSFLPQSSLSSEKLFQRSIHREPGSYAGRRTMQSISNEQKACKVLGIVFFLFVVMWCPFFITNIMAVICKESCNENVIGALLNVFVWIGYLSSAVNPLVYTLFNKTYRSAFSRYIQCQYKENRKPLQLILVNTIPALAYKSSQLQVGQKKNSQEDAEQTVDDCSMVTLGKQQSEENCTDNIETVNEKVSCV
Summary of the method: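 Cerebral cortex membranes from male Sprague-Dawley rats (200-250 g), 50 μg/well. Incubated with 1 nM [3H]ketanserin in 50 mM Tris-HCl, 10 mM MgCl2, pH 7.4, for 1 h at 37 °C with shaking. Filtered on PEI-soaked GF/B and counted by scintillation. Nonspecific binding with 10 μM mianserin. Ki by Cheng-Prusoff; mean of two experiments in duplicate.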

[18] = Blood clearance in Sprague-Dawley rat at 1 mg/kg, iv and 3 mg/kg, po; type: ADME, organism-based; details: whole blood; summary of the method: as §1
[19] = target: Voltage-gated inwardly rectifying potassium channel KCNH2 (Homo sapiens, UniProt Q12809); assay: Displacement of [3H]dofetilide from human ERG by scintillation proximity assay
Sequence of Voltage-gated inwardly rectifying potassium channel KCNH2 (Q12809 whole entry): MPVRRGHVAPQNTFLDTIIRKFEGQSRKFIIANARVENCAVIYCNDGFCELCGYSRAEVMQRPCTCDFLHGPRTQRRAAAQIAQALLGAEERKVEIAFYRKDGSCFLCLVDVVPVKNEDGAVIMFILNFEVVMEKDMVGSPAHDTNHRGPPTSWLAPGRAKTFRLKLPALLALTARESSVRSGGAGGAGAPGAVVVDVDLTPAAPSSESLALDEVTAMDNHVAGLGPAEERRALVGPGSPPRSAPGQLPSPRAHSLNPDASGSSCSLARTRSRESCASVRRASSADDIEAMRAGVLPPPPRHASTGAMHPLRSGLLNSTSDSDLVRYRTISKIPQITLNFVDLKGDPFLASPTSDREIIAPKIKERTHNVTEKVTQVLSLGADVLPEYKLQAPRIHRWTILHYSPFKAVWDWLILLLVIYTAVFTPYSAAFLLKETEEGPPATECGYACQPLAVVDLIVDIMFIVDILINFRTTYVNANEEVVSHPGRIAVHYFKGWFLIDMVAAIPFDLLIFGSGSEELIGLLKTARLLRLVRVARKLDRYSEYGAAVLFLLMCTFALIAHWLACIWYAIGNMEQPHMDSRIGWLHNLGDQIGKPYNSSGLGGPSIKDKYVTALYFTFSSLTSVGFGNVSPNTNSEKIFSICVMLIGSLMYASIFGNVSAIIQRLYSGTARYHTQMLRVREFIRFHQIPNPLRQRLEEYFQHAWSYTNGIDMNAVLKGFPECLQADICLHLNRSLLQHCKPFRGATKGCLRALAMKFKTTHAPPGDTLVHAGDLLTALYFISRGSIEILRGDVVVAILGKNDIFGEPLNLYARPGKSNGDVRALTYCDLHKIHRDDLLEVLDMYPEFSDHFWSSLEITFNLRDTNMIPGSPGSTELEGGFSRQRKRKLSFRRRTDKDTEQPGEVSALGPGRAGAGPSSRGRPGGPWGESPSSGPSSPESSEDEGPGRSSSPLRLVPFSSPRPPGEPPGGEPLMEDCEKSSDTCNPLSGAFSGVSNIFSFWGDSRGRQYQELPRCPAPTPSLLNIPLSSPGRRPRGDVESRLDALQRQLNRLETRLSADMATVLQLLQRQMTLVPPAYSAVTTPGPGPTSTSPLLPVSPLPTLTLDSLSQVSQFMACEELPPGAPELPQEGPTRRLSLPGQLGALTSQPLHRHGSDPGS

Sequence of Histamine H1 receptor (Homo sapiens, UniProt P35367) (P35367 whole entry): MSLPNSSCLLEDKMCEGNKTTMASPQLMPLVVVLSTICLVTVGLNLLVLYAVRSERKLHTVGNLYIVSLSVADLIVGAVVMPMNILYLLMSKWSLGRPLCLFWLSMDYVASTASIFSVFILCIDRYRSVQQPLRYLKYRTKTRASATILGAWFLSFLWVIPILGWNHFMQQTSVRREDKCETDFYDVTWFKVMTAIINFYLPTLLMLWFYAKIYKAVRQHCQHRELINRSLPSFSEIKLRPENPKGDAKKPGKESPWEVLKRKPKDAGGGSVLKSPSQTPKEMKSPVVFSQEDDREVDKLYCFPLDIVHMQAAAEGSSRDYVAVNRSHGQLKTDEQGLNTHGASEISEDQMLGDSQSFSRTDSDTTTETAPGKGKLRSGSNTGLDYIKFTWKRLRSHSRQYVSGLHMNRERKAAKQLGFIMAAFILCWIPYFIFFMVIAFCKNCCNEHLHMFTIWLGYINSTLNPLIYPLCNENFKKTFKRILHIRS

Ki [1] | Ki [2] | Ki [3] | Ki [4] | SMILES | also measured
0.0501 µM | 0.00316 µM | 0.0398 µM | 0.0158 µM | CC1(C(=O)O)CCN(C2CCC3(Cc4ccccc4Cc4ccccc43)C2)CC1 (configuration not stated) | 
0.2 µM | > 2 µM | 0.126 µM | > 2 µM | O=C(O)C1CCN(C2CCC3(C2)C(=O)c2cc(F)ccc2Sc2ccccc23)CC1 (configuration not stated) | 
0.0316 µM | 1 µM | 0.02 µM | 0.02 µM | O=C(O)CC1CCN(C2CC[C@]3(Cc4ccccc4Cc4ccccc43)C2)C1 (some centres not stated) | 
0.1 µM | > 2 µM | 0.398 µM | > 2 µM | O=C(O)C1=CCCN(C2CCC3(Cc4ccccc4Oc4ccccc43)C2)C1 (configuration not stated) | 
0.02 µM | 1.26 µM | 0.0631 µM | 0.0316 µM | O=C(O)[C@@H]1CCCN(C2CC[C@]3(Cc4ccccc4Cc4ccccc43)C2)C1 (some centres not stated) | 
 | 0.0316 µM |  | 0.2 µM | CN1CCC(=C2c3ccccc3CC(=O)c3sccc32)CC1 [KETOTIFEN] | 
0.0501 µM | 0.251 µM | 0.1 µM | 0.126 µM | O=C(O)C1(O)CCN(C2CCC3(Cc4ccccc4Cc4ccccc43)C2)CC1 (configuration not stated) | 
0.316 µM | 0.0398 µM | 0.0501 µM | > 2 µM | O=C(O)CC1CN(C2CCC3(Cc4ccccc4Cc4ccccc43)C2)C1 (configuration not stated) | 
0.158 µM | > 2 µM | 0.398 µM | > 2 µM | O=C(O)C1(F)CCN(C2CCC3(Cc4ccccc4Oc4ccccc43)C2)CC1 (configuration not stated) | 
1 µM | > 2 µM | 0.398 µM |  | O=C(O)C1CCN(C2CCC3(C2)C(=O)c2cc(Cl)ccc2Oc2ccccc23)CC1 (configuration not stated) | 
0.2 µM | > 2 µM | > 2 µM |  | O=C(O)[C@@H]1CCCN(C2CCC3(C2)C(=O)c2cc(Cl)ccc2Oc2ccccc23)C1 (some centres not stated) | 
0.0251 µM | > 2 µM | 2 µM | > 2 µM | O=C(O)CCNC1CC[C@@]2(Cc3ccccc3Cc3ccccc32)C1 (some centres not stated) | IC50 [19]: > 63.1 µM
0.01 µM | > 2 µM | 0.158 µM | 0.1 µM | O=C(O)CCNC1CC[C@]2(Cc3ccccc3Cc3ccccc32)C1 (some centres not stated) | IC50 [19]: 63.1 µM
0.0158 µM | 0.1 µM | 0.02 µM | 0.0158 µM | O=C(O)C1CCN(C2CC[C@]3(Cc4ccccc4Cc4ccccc43)C2)C1 (some centres not stated) | 
0.0398 µM | > 2 µM | > 0.759 µM | 0.316 µM | O=C(O)C1=CCCN(C2CCC3(Cc4cc(F)ccc4Cc4ccccc43)C2)C1 (configuration not stated) | 
0.126 µM | > 2 µM | 0.1 µM |  | O=C(O)[C@@H]1CCCN(C2CCC3(Cc4ccccc4Oc4ccccc43)C2)C1 (some centres not stated) | 
0.2 µM | 0.251 µM | 0.0501 µM | 0.251 µM | O=C(O)C=C1CN(C2CCC3(Cc4ccccc4Cc4ccccc43)C2)C1 (configuration not stated) | 
0.0501 µM | > 2 µM | 0.0251 µM | 1 µM | O=C(O)C1=CCN(C2CCC3(Cc4ccccc4Oc4ccccc43)C2)CC1 (configuration not stated) | half-life [5]: 3 h; fraction unbound [6]: 0.027; IC50 [7]: > 10 µM; IC50 [8]: > 10 µM; Vd [9]: 2.7 L/kg; Kp [10]: 1.8; IC50 [11]: > 10 µM; IC50 [12]: > 10 µM; IC50 [13]: > 10 µM; bioavailability [14]: 37%; fraction unbound [15]: 0.103; Ki [16]: 0.02 µM; Ki [17]: 0.105 µM; clearance [18]: 16 mL/min/kg
0.0794 µM | 1.58 µM | 0.316 µM |  | O=C(O)C1CCN(C2CCC3(Cc4ccccc4Oc4ccccc43)C2)CC1 (configuration not stated) | 
0.0398 µM | > 2 µM | 0.0794 µM | 0.2 µM | O=C(O)C1=CCN(C2CCC3(Cc4ccccc4Cc4ccccc43)C2)CC1 (configuration not stated) | 
0.1 µM | 1.26 µM | 0.316 µM | 0.2 µM | O=C(O)C1CN(C2CC[C@]3(Cc4ccccc4Cc4ccccc43)C2)CCN1 (some centres not stated) | 
0.0398 µM | > 2 µM | 0.631 µM | > 2 µM | O=C(O)[C@H]1[C@@H]2CN(C3CCC4(Cc5ccccc5Cc5ccccc54)C3)C[C@@H]21 (some centres not stated) | 
0.0631 µM | > 2 µM | 0.1 µM | 0.316 µM | O=C(O)C1CN(C2CC[C@]3(Cc4ccccc4Cc4ccccc43)C2)CCO1 (some centres not stated) | 
0.794 µM | > 2 µM | 0.0794 µM | 1.58 µM | O=C(O)C1(F)CCCN(C2CC[C@]3(Cc4ccccc4Cc4ccccc43)C2)C1 (some centres not stated) | 
0.0251 µM | 1 µM | 0.631 µM | > 2.51 µM | O=C(O)CC1CCN(C2CCC3(Cc4ccccc4Cc4ccccc43)C2)CC1 (configuration not stated) | 
0.0126 µM | 0.01 µM | 0.0126 µM | 0.02 µM | CC1(C(=O)O)CCN(C2CC[C@]3(Cc4ccccc4Cc4ccccc43)C2)C1 (some centres not stated) | 

SMILES | Ki [1] | Ki [2] | Ki [3] | Ki [4] | also measured
O=C(O)C1=CCCN(C2CC[C@]3(Cc4ccccc4Cc4ccccc43)C2)C1 (single isomer, unassigned; stereoisomer 1) | 0.0251 µM |  | 0.126 µM | 0.158 µM | half-life [5]: 2.4 h; fraction unbound [6]: 0.03; IC50 [7]: > 10 µM; IC50 [8]: > 10 µM; Vd [9]: 0.4 L/kg; Kp [10]: 0.1; IC50 [11]: > 10 µM; IC50 [12]: > 10 µM; IC50 [13]: > 10 µM; bioavailability [14]: 80%; fraction unbound [15]: 0.024; Ki [16]: 0.00871 µM; Ki [17]: 0.117 µM; clearance [18]: 2 mL/min/kg
O=C(O)C1=CCCN(C2CCC3(C2)C(=O)c2ccccc2Cc2ccccc23)C1 (configuration not stated) | 0.0794 µM |  | > 2 µM | > 2 µM | 
O=C(O)C1=CCCN(C2CC[C@@]3(Cc4ccccc4Cc4ccccc43)C2)C1 (some centres not stated) | 0.158 µM | > 2 µM | 3.98 µM | > 2 µM | 
O=C(O)C1=CCCN(C2CC[C@]3(Cc4ccccc4Cc4ccccc43)C2)C1 (stereo in doubt; 48) | 0.02 µM | > 2 µM | > 2 µM | > 2 µM | 
